Source: PubChem BioAssay
In the library only some 3.5% were active in any assay of this set; here they are far more common.
MrgX1 antag = antagonists of human MrgX1 receptor. Q96LB2. MRGX1-HEK293 calcium flux, Fluo-4, BAM8-22 antagonism; active compounds read low. B-score at 10 µM. actives 1.3% (n = 310,000). AID 588676;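 active = calcium-response B-score plate-corrected more than 3 library SD below zero, starting fluorescence within 5 deviations, no agonist response on first addition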;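 note: peak minus trough fluorescence over baseline after final BAM8-22 challenge near maximal dose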
Target sequence (Q96LB2 whole entry, looked up): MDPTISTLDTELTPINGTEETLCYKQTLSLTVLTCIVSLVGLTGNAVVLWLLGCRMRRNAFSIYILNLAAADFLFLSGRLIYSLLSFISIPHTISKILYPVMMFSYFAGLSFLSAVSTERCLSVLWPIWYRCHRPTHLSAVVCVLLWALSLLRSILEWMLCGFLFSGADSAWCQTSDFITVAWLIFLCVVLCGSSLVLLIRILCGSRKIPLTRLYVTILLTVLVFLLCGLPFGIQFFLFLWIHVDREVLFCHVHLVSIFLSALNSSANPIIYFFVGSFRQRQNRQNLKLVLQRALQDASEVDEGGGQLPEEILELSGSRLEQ
MrgX1 PAM = allosterically activates human MrgX1 receptor signaling; MrgX1-HEK293, Fluo-4 calcium flux, FDSS; active compounds read high; B-score at 10 µM; actives 0.63% (n = 310,000);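 active = plate-corrected calcium response at least 3 library SD above typical, normal starting fluorescence, not activating the receptor alone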;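 note: compound read alongside a low EC10 to EC30 dose of BAM8-22 agonist; peak minus trough fluorescence over baseline measured at the second addition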
RGS4 block = inhibitors of human RGS4. B-score at 10 µM. HEK293 M3R/RGS4 inducible, Fluo-4 calcium flux; active compounds read high; triggered by carbachol at its EC20. actives 0.45% (n = 310,000). P49798;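 active = B-score, a plate-corrected calcium signal, over three deviations above library mean, with baseline fluorescence within five deviations of library mean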;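 note: RGS4 expression induced by doxycycline in cells with stable M3 receptor; B-score is computed from the integrated fluorescence ratio over baseline after carbachol; higher B-score means a larger calcium signal and so more RGS4 inhibition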
Target sequence (P49798 whole entry, looked up): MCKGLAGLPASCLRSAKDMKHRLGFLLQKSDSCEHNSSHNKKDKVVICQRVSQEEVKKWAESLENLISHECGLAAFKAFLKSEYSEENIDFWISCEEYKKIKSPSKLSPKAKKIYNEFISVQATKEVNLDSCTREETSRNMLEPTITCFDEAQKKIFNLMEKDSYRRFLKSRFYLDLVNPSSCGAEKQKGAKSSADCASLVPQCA
MrgX1 ag = human MrgX1 receptor agonism, primary screen | Q96LB2 | MrgX1-HEK293 cells, Fluo-4 calcium fluorescence, agonist mode; active compounds read high | B-score at 10 µM | actives 0.44% (n = 310,000) | AID 588627;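 active = calcium response B-score plate-corrected fluorescence ratio at least 3 library SD, with starting fluorescence B-score inside 5 SD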
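Assay system: MrgX1-expressing HEK293 cells / Amount: fifteen thousand cells per well / Doses: test compound in the initial addition of three / Timing: cells plated overnight, dye loaded 0.5 h 37 °C, 0.5 h room temperature / Technique: kinetic calcium dye fluorescence, Fluo-4 NW / Control set: positive and negative controls per plate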
RGS4 pot = RGS4 potentiation or activation. actives 0.92% (n = 310,000). HEK293 M3R/inducible RGS4, carbachol calcium flux Fluo4; active compounds read low. AID 463111. B-score at 10 µM;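 active = B-score of the integrated calcium signal more than 4 SD below the library mean, with starting fluorescence not abnormally high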;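 note: negative B-score means reduced calcium response which marks RGS4 activation or potentiation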
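Test system: HEK293 cells with stable M3R and inducible RGS4; also added: carbachol at ECmax as muscarinic agonist stimulus; schedule: dye loading 30 min 37 °C, buffer rest 30 min RT; technique: kinetic calcium fluorescence imaging with Fluo4-AM dye, 2 µM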
Of the large screens only hits and unclear results are named; the others gave an inactive call.

O=C(Nc1ccc(Cl)c(Cl)c1)Nc1ccc(Br)cc1F	MrgX1 antag -5.18
Cc1ccc(NC(=O)CCn2c(=O)[nH]c3ccsc3c2=O)cc1C	none
COCCNC(=O)c1cc(S(=O)(=O)N(C)c2ccccc2OC)ccc1C	none
O=C(CSc1ccc(-c2ccc(Cl)cc2)nn1)N1CCCc2ccccc21	none
CN1CCN(C(=O)c2cc([N+](=O)[O-])ccc2Cl)CC1	none
O=S(=O)(Cc1ccccc1)Nc1ccccc1	none
Cc1nn(-c2ccccc2)c(C)c1/C=N/NC(=O)c1ccccc1O	none
O=C(/C=C/c1cccnc1)c1ccc(NC(=O)c2cccc(Br)c2)cc1	MrgX1 PAM 7.07
COc1cccc(/C=N/NC(=O)c2oc3nc(-c4ccccc4)cc(-c4ccco4)c3c2N)c1	MrgX1 antag -4.7
CCOc1ccc(N(CC(=O)NCC2CCCO2)C(=O)CCC(=O)Nc2nccs2)cc1 (configuration not stated)	none
CCC(C)NC(=O)CCSCCC(=O)NC(C)CC (configuration not stated)	none
Cc1cc(/C=N/N2CCN(C)CC2)c(C)n1-c1ccccc1F	none
NC(=O)c1oc2ccccc2c1NC(=O)C1CC(=O)N(c2ccccc2)C1 (configuration not stated)	none
C/C(=C\C(=O)c1ccc(Cl)cc1)Nc1ccc(Br)cc1	none
O=C(Nc1ccc(N2CCOCC2)cc1)C1(c2ccc(Cl)cc2)CCC1	none
Cn1c(CS/C(N)=N/N=C/c2ccccc2)c(Br)c(=O)n1-c1ccccc1	MrgX1 ag 46
COc1ccc([C@@H]2CC=C(C(=O)O)CN2S(=O)(=O)c2ccc(Cl)cc2)cc1	MrgX1 PAM 8 (no result: RGS4 block, RGS4 pot)
c1ccc(-c2ccc(OCCCNC3CCCC3)cc2)cc1	none
Cc1ccc2nc(C)cc(C(=O)N3CCCC(N4CCN(c5ccccc5C)CC4)C3)c2c1 (configuration not stated)	none
COc1ccccc1C(=O)NNC(=S)NC(=O)c1ccco1	MrgX1 ag 50
O=C(O)c1ccccc1C(=O)NCC(O)COc1ccc(Cl)cc1 (configuration not stated)	none
COc1ccc(CCNC(=O)c2cc(COc3c(C)cccc3C)on2)c(OC)c1	none
Cc1ccc(C(NC(=O)N2CCCC2)C(Cl)Cl)cc1F (configuration not stated)	MrgX1 antag -4.78
Cc1nnc2ccc(-c3cccc(NS(=O)(=O)c4ccccc4[N+](=O)[O-])c3)nn12	MrgX1 ag 29.2
Cc1ccc(S(=O)(=O)N2[C@@H](c3ccc(Cl)cc3)C(C(=O)O)=CC[C@H]2c2ccc(Cl)c(Cl)c2)cc1	MrgX1 antag -5.1 (no result: RGS4 block, RGS4 pot)
COc1cc(/C=C(\C#N)C(=O)NCCc2ccccc2)cc(OC)c1O	MrgX1 PAM 7.3
Cc1nn(C(C)C(=O)NC2CCC(C)CC2)c(=O)c2nn(-c3ccccc3)c(C)c12 (configuration not stated)	none
Cc1cc(-c2nnc(SCC(=O)Nc3nccs3)o2)no1	none
CCc1cc2c3c(c(=O)oc2cc1OC(C)C(=O)O)CCCC3 (configuration not stated)	none
O=C(N/N=C/c1cc(Br)c(O)c(Br)c1)c1cc2c(ccc3ccccc32)o1	RGS4 pot -7.3
O=C(/C=C/c1ccccc1Cl)c1cccnc1	MrgX1 ag 28
O=C(Nc1ccc(OCC(F)(F)C(F)F)c(C(F)(F)F)c1)c1ccc(Cl)cc1	RGS4 pot -7.8
Cc1ccccc1CC1(CO)CCCN(Cc2cn[nH]c2-c2ccccc2)C1 (configuration not stated)	none
Cc1ccc(-c2nc(N)s[n+]2-c2ccccc2)cc1	RGS4 pot -9.8
O=C(Nc1ccc(Cl)cc1)[C@@H]1[C@@H]2C(=O)N(c3ccc(Cl)cc3Cl)C(=O)[C@@H]2[C@H]2C=CC=NN21	MrgX1 antag -5.1
Cc1cc(C(=O)O)ccc1-n1c(C)cc(C=C2C(=O)c3ccccc3C2=O)c1C	MrgX1 ag 29.4
CC(Oc1ccc(Cl)cc1)C(=O)NNC(=S)NC(=O)c1ccco1 (configuration not stated)	MrgX1 ag 90
Cc1ccc(C)c(NC(=O)/C(C#N)=C/c2ccc(Sc3nncn3C)c([N+](=O)[O-])c2)c1	RGS4 block 6.2
COc1cccc(-n2nnnc2SCC(=O)Nc2ccccc2OC)c1	none
O=C1CC(c2ccccc2)CC(O)=C1C=NCCc1ccccc1 (configuration not stated)	MrgX1 PAM 11
CCCC1CC(CCc2ccccc2)OS(=O)(=O)N1 (configuration not stated)	none
COc1ccccc1CNC(=O)C1CCC(CNS(=O)(=O)c2cccc3cccnc23)CC1 (configuration not stated)	none
CCOC(=O)C1C(=O)C=C(c2cccc(NS(C)(=O)=O)c2)CC1c1ccco1 (configuration not stated)	none
COc1cccc(N/C(SCc2ccccc2C)=C(/C#N)C(=O)NCc2cccs2)c1	none
CCN(CC)c1ccc(C=C2C(=O)OC3(CCCCC3)OC2=O)cc1	MrgX1 ag 33.1
COc1ccc(/C=C/C(=O)OCC(=O)Nc2ccc(Cl)c(S(=O)(=O)N(C)C)c2)cc1OC	RGS4 pot -9.4
c1coc(-c2nc3nc4ccccc4nc3n2CC2CCCO2)c1 (configuration not stated)	none
CCC1CCCCN1C(=O)CCC(=O)Nc1nnc(C(F)(F)F)s1 (configuration not stated)	none
CSc1nc(NCC(C)C)c2c3c(sc2n1)CN(C)CC3	RGS4 pot -7.36
CCCCCCN1C=CC=C/C1=C/C=C(C#N)C#N	MrgX1 antag -8.12
CCN(C(=O)c1cnc(NC(C)C)cc1C(F)(F)F)c1ccc(Cl)cc1Cl	none
Cc1cccc(NC2=C(NC(=O)c3ccccc3)C(=O)c3ccccc3C2=O)c1	MrgX1 PAM 10
Cc1ccc2nc(N3C(=O)C(O)=C(C(=O)c4cc5ccccc5o4)C3c3cccs3)sc2c1 (configuration not stated)	MrgX1 antag -5.6
CCc1oc(C(=O)OC)cc1CSC(=N)N	MrgX1 ag 43
CS(=O)(=O)c1ccc2c(c1)sc1nc(=O)c(/C=C3/C=CC(=O)C(O)=C3)c(N)n12	MrgX1 PAM 28
COc1cc(CC(=O)OCC(=O)N2CC(C)CC(C)C2)cc(OC)c1OC (configuration not stated)	none
